TAAR1 antagonist – human TAAR1 antagonism; inhibition, % at 3 µM; actives 1.5% (n = 360,000); CHO RD-HGA16 TAAR1, Fluo-8 calcium fluorescence, antagonist; Q96RJ0; AID 624466;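 active = inhibition above a per-plate cutoff, the mean inhibition of test compounds on that plate plus 3 SD, cut at about 49% in these data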
Target sequence (Q96RJ0 whole entry, looked up): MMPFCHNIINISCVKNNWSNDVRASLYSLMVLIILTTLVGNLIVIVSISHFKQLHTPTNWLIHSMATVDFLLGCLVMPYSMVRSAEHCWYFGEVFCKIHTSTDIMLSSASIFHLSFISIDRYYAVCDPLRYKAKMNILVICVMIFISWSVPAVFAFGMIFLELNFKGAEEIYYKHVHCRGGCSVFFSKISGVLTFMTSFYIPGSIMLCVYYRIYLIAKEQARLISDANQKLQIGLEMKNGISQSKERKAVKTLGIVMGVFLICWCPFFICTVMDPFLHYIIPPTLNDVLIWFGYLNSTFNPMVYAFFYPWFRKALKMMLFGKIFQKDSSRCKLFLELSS
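Test system: RD-HGA16 CHO cells with stable hTAAR1 and Gα16 / Probe or stimulus: EC80 β-phenethylamine stimulus / Times: seeding 17-24 h prior, 75-min 37 °C, 30-min RT dye loading / Detection: Fluo-8 calcium-sensitive fluorescence / Read-out basis: % inhibition scaled between DMSO and EC80 PEA controls / Repeats: singlicate, one well per test compound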
M4 PAM – CHRM4 positive allosteric modulation. CHO-K1 hM4/Gqi5, Fluo-8 calcium fluorescence, ACh EC20; 0% = ACh EC20, 100% = maximal ACh. activation, % at 3 µM. P08173. actives 0.4% (n = 360,000). AID 624126;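 active = activation above its plate's cutoff, the mean activation of sample wells plus 3 SD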
TAAR1 ag – agonists of human TAAR1 | CHO RD-HGA16 TAAR1, Fluo-8 calcium fluorescence; vehicle wells 0%, saturating PEA agonist 100% | Q96RJ0 | AID 624467 | activation, % at 3 µM | actives 0.99% (n = 360,000);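 active = activation above the mean activation of all test compounds in the run plus 3 SD, cut at about 38% in these data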
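System: CHO-derived RD-HGA16 cells with stable Gα16 and human TAAR1. Times: 17-24 h plating, Fluo-8 75 min 37 °C, 30 min RT. Measured by: calcium-sensitive Fluo-8 signal, excitation 470-495, emission 515-575 nm. Read-out basis: % activation relative to PEA EC100 response. Control set: DMSO and PEA EC100. Repeats: no replicates (n 1).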
CHRM4 agonist – CHRM4 agonism in calcium assay. AID 624127. actives 0.14% (n = 360,000). P08173. activation, % at 3 µM. CHO-K1 hM4/Gqi5, Fluo-8 calcium fluorescence; vehicle 0%, full acetylcholine response 100%;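 active = activation above the run mean over all test wells plus 3 SD, cut at about 32% in these data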;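 also: peak over basal fluorescence ratio per well then scaled between controls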
M4 antag – CHRM4 antagonism in calcium assay; inhibition, % at 3 µM; P08173; CHO-hM4 cells, ACh EC80, Fluo-8 calcium fluorescence; actives 0.73% (n = 360,000);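 active = inhibition above its plate's cutoff, the mean inhibition of sample wells plus 3 SD, cut at about 27% in these data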
TAAR1 nonsel count – counter-screen for TAAR1 antagonists: nonselective antagonists | shares compounds with TAAR1 antagonist | counterscreen cell line, calcium fluorescence, antagonist mode | inhibition, % at 3 µM | actives 77% (n = 2,400) | AID 651780; in the data active = inhibition above about 22%;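 also: CHO-Ga16 host cells stimulated with ATP at an EC80 level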
TAAR1 ant conf – confirmation of human TAAR1 antagonists; shares compounds with TAAR1 antagonist; TAAR1-expressing cells, fluorescence antagonist read-out; inhibition, % at 3 µM; actives 40% (n = 2,400); AID 651785; in the data active = inhibition above about 49%;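 also: CHO-Ga16 host cells challenged with agonist PEA near its EC80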
Ga16 nonsel ag – nonselective Ga16 agonism, counter-screen; shares compounds with TAAR1 antagonist; activation, % at 3 µM; actives 18% (n = 2,400); Ga16-expressing cells, calcium fluorescence, agonist counterscreen; in the data active = activation above about 12%
TAAR1 ag counter – activates human TAAR1 in antagonist counter-screen; shares compounds with TAAR1 antagonist; hTAAR1 cell line, fluorescence activation, agonist mode; activation, % at 3 µM; actives 2% (n = 2,400); AID 651955; in the data active = activation above about 37%;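 also: CHO cells stably expressing TAAR1 with calcium dye readout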
Large screens that a line does not name were inactive (follow-up assays come after a bar, where shown). A selection: hits, their analogues and other compounds. The true share with any hit is near 3%.

C#CCN(Cc1cccc(F)c1)C(=O)c1nnc2c3ccccc3n(S(=O)(=O)c3ccc(C)cc3)c2n1	none (no result: M4 PAM, CHRM4 agonist, M4 antag)
CC(=O)Nc1cc(-c2cccnc2)cn2c(-c3ccc(F)cc3)cnc12	none
COc1cccc(CNC(=O)[C@H]2CCCN2C(=O)[C@H]2CCCN2C(=O)c2cccc3ccccc23)c1	none (no result: M4 PAM, CHRM4 agonist, M4 antag)
O=c1c2ccccc2n2c(-c3cccc(Cl)c3)nnc2n1Cc1ccccc1	none
Cc1cc(/C=N\NC(=O)c2cccs2)c(C)n1-c1ccc2ncccc2c1	TAAR1 antagonist 103 | TAAR1 nonsel count 34 | TAAR1 ant conf 98 | Ga16 nonsel ag 12 | TAAR1 ag counter inactive
CCC(=O)c1ccc(OCC(=O)OCC(=O)Nc2ccc(C)c(S(=O)(=O)N3CCCCC3)c2)cc1	TAAR1 antagonist 67 | TAAR1 nonsel count 56 | TAAR1 ant conf 57 | Ga16 nonsel ag 17 | TAAR1 ag counter inactive
C=CCN1C(=O)c2n[nH]c(COC)c2C1c1cccc(C(F)(F)F)c1 (stereo unspecified)	none (no result: M4 PAM, CHRM4 agonist, M4 antag)
COc1cccc2oc3cc(C#CC4(O)CCCCC4)ccc3c(=O)c12	TAAR1 antagonist 57 | TAAR1 nonsel count 22 | TAAR1 ant conf inactive | Ga16 nonsel ag inactive | TAAR1 ag counter inactive
CNC(=S)N1C2CCCC1CC(NC(=O)c1ccc(C)cc1)C2 (stereo unspecified)	none
COc1ccc(CNC(=O)COc2cc3c(c4oc(=O)cc(C)c24)CCC(C)(C)O3)c(OC)c1	TAAR1 antagonist 73.2 | TAAR1 nonsel count 24.9 | TAAR1 ant conf inactive | Ga16 nonsel ag inactive | TAAR1 ag counter inactive
CCC1CN(C(=O)N2CCC(C(=O)Nc3ccccc3OC)CC2)c2ccccc2O1 (stereo unspecified)	TAAR1 antagonist 61 | TAAR1 nonsel count 22 | TAAR1 ant conf inactive | Ga16 nonsel ag inactive | TAAR1 ag counter inactive
CC1(C(=O)NS(=O)(=O)c2cccc(C#N)c2)CCN1C(=O)c1ccc(C2CCCCC2)cc1 (stereo unspecified)	none
O=C(N[C@@H](Cc1cccnc1)C(=O)N1CCC[C@H]1C(=O)NC1CCCC1)C1CCCC1	none (no result: M4 PAM, CHRM4 agonist, M4 antag)
CC(C)C[C@H]1CN(CCCC[C@H]2CNC(=O)C(=O)N2CCC2CCCCC2)C(=O)C(=O)N1CC1CCCCC1	none
CC(C)C[C@@H](CN1CCC[C@H]1CN1C(=O)C(=O)NC[C@@H]1Cc1ccccc1)N1C[C@H](Cc2ccccc2)N(CC2CCCCCC2)C(=O)C1=O	none
Fc1cc(F)cc(Nc2nc(Cl)nc(NC3CCCC3)n2)c1	TAAR1 antagonist 56 | TAAR1 nonsel count inactive | TAAR1 ant conf inactive | Ga16 nonsel ag inactive | TAAR1 ag counter inactive
Cc1ccccc1-c1nc(C(=O)NCC2CCCO2)cc2c1[nH]c1ccccc12 (stereo unspecified)	TAAR1 antagonist 55 | TAAR1 nonsel count 28 | TAAR1 ant conf inactive | Ga16 nonsel ag inactive | TAAR1 ag counter inactive
COc1cccc(CNC(=O)[C@H]2CCCN2C(=O)[C@H]2CCCN2C(=O)c2cccc(F)c2)c1	none (no result: M4 PAM, CHRM4 agonist, M4 antag)
COc1cccc(COC(=O)Nc2ccccc2)c1OC	none
Oc1ccccc1OCCOc1ccccc1OCCOc1ccccc1O	TAAR1 antagonist 79.3 | TAAR1 nonsel count 34.8 | TAAR1 ant conf 55.2 | Ga16 nonsel ag inactive | TAAR1 ag counter inactive
NC(=O)c1nsc(C(=O)N(Cc2ccco2)C(C(=O)NCc2ccccc2)c2ccc(O)cc2)c1N (stereo unspecified)	TAAR1 antagonist 72 | TAAR1 nonsel count 35 | TAAR1 ant conf 57 | Ga16 nonsel ag inactive | TAAR1 ag counter inactive
CC(C)CN1C(=O)CN(S(C)(=O)=O)CC1(C)C(=O)NC(C)C (stereo unspecified)	none
Cc1ccccc1N(C(=O)c1snc(C(N)=O)c1N)C(C(=O)NCc1ccccc1)c1ccc(O)cc1 (stereo unspecified)	TAAR1 antagonist 64 | TAAR1 nonsel count 30 | TAAR1 ant conf 54 | Ga16 nonsel ag inactive | TAAR1 ag counter inactive
O=c1c2cc([N+](=O)[O-])ccc2nc(CN2CCN(c3ccccn3)CC2)n1-c1ccccc1F	none
Cc1ccc(-c2nc(N/N=C/c3ccncc3)c3ccccc3n2)cc1	TAAR1 antagonist 57 | TAAR1 nonsel count 27 | TAAR1 ant conf inactive | Ga16 nonsel ag inactive | TAAR1 ag counter inactive
COC(=O)CCCC[C@@H]1O[C@H](CCc2ccccc2)CC2=C1C(=O)OC(C)(C)O2	TAAR1 antagonist 61 | TAAR1 nonsel count 26 | TAAR1 ant conf 50 | Ga16 nonsel ag inactive | TAAR1 ag counter inactive
O=C(Nc1cccc(-c2cnc3ccccc3n2)c1)c1cccc(NC(=O)c2ccco2)c1	TAAR1 antagonist 74, M4 antag 42 | TAAR1 nonsel count 39 | TAAR1 ant conf 63 | Ga16 nonsel ag 12 | TAAR1 ag counter inactive
CSc1ccc(CN(C)C(=O)C(Cc2ccccc2)NC(=O)c2ccccc2)cc1 (stereo unspecified)	TAAR1 antagonist 82 | TAAR1 nonsel count 34 | TAAR1 ant conf 57 | Ga16 nonsel ag inactive | TAAR1 ag counter inactive
Nc1[nH]c(C(=O)c2ccccc2)c(-c2cccc3ccccc23)c1C(=O)NCc1ccc(F)c(F)c1	none (no result: M4 PAM, CHRM4 agonist, M4 antag)
O=C1Cc2cccc(=O)c(O)c2C(=O)O1	none
O=C(CSc1ncccn1)NC(=O)NCc1ccco1	none
CS(=O)(=O)N(CC(=O)NCCSC1CCCCC1)c1ccccc1	none
Cc1cccc(N2CCN(C3=NC(=O)/C(=C\c4cn[nH]c4-c4ccccc4)S3)CC2)c1	TAAR1 antagonist 61 | TAAR1 nonsel count 41 | TAAR1 ant conf 59 | Ga16 nonsel ag inactive | TAAR1 ag counter inactive
Cc1ccc2nc(-c3cccc(Br)c3)c(Cc3ccsc3)n2c1	none (no result: M4 PAM, CHRM4 agonist, M4 antag)
CC(C)C[C@@H](CN(N=O)[C@@H](Cc1ccccc1)CN(C)N=O)N(CCc1ccccc1)N=O	none
N#CC(c1c(Cl)cccc1N1CCCCC1)N1CCCCC1 (stereo unspecified)	none (no result: M4 PAM, CHRM4 agonist, M4 antag)
Cc1cc(OCC(=O)OCC(=O)Nc2cc(S(=O)(=O)N3CCOCC3)ccc2Cl)ccc1Cl	TAAR1 antagonist 64 | TAAR1 nonsel count 36 | TAAR1 ant conf inactive | Ga16 nonsel ag 14 | TAAR1 ag counter inactive
CC(C)COC(=O)N1CCCCC1c1cc(C(=O)NCc2ccc(F)cc2)no1 (stereo unspecified)	none
CCOc1ccccc1N1CC(O)=C(c2nc3ccccc3s2)C1=N	TAAR1 antagonist 65.6 | TAAR1 nonsel count 26.4 | TAAR1 ant conf inactive | Ga16 nonsel ag 12.2 | TAAR1 ag counter inactive
COc1ccc(/C=N\NC(=O)c2cc3c(ccc4ccccc43)o2)cc1O	TAAR1 antagonist 57 | TAAR1 nonsel count 40 | TAAR1 ant conf 55 | Ga16 nonsel ag 13 | TAAR1 ag counter inactive
CCCN1C(=O)c2[nH]nc(-c3ccccc3)c2C1c1ccc(Br)cc1 (stereo unspecified)	none (no result: M4 PAM, CHRM4 agonist, M4 antag)

Screens (PubChem)
